High-throughput results (PubChem)
LGR2 inh: inhibitors of bursicon-induced Drosophila LGR2 receptor cAMP signaling; HEK293 LGR2, CRE-luciferase, bursicon-stimulated, 4 h; inhibition, % at 9.99 µM; 380,000 tested, 0.35% active;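 active = drop in luminescence signal, shown as inhibition above about 50% in the replicate tests, limit read from the data, passing the limit was not always enough; inconclusive = probably only some replicates passing the limit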;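 also: agonist challenge used bursicon conditioned medium at about half maximal strength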
EWS-Fli block: blocks EWS/Fli oncoprotein-driven transcription. AID 651661. inhibition, % at 12.6 µM. 350,000 tested, 0.67% active. A673 NR0B1-luciferase reporter, viability-normalised;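 active = mean inhibition of at least 50% after viability correction, with every replicate also passing that limit; inconclusive = mean reaches 50% but only one of two replicates passes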;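 also: firefly luciferase signal divided by Alamar Blue viability fluorescence both relative to DMSO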
E-sel inducer: E-selectin induction on HUVECs; P16581; HUVEC E-selectin immunofluorescence imaging; normalized: neutral wells 0, TNF-alpha wells 100; activation, % at 7.58 µM; 260,000 tested, 0.37% active; AID 686992;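 active = mean E-selectin-positive cell signal at least 10% of the positive control, reached in at least 60% of replicates, without over 20% cell loss; inconclusive = no rule given, readout overlaps actives, possibly toxicity-flagged; inactive = the rest, including those meeting only one limit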
Target sequence (P16581 whole entry, looked up): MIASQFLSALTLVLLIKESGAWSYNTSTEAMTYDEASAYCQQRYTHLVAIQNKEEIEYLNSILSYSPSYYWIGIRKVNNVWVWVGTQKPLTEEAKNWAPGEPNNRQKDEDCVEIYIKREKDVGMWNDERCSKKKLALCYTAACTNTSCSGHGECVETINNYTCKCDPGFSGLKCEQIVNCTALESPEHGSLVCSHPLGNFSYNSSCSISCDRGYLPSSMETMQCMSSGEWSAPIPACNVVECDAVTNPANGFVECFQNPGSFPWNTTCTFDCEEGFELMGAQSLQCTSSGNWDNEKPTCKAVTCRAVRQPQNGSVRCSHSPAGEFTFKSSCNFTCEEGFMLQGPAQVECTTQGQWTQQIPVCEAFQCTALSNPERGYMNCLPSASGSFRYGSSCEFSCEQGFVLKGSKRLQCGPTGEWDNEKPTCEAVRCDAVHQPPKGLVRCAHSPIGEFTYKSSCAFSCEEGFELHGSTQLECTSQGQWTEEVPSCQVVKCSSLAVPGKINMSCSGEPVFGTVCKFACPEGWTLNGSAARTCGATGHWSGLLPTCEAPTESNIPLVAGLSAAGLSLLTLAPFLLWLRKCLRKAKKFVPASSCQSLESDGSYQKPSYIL
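Test system: HUVEC | Signal: Immunofluorescence imaging | Read-out: Percent E-selectin-positive cells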
Ecoli rRNA inh: inhibitors of bacterial rRNA selective over humanized ribosomes; E. coli WT GFP vs humanized-ribosome RFP mutants, fluorescence, 24 h; stronger effect = lower value; DMSO median 0, no signal -100; GFP signal change (wild-type ribosome), % (no concentration beside the values); 350,000 tested, 1.6% active; AID 720706;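 active = significant combined selectivity score with lowered wild-type GFP, culture density cut under 30%, mutant RFP and density less affected; inactive = any of these conditions unmet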
Numbers without * were called inactive; ? = inconclusive; / = not tested or not shown. The list is not random: actives were taken first. Their share in the collection is about 2.4%.

SMILES	LGR2 inh	EWS-Fli block	E-sel inducer	Ecoli rRNA inh
C[C@H](CO)N1C[C@H](C)[C@@H](CN(C)Cc2ccncc2)Oc2ccc(NC(=O)Cc3ccccc3)cc2CC1=O	9	2	-4	0
Cn1c(=O)n(Cc2ccc(Br)cc2)c2ccccc21	16	8	/	-48*
C[C@H](CO)N1C[C@H](C)[C@@H](CN(C)C(=O)CC2CC2)Oc2cc(C3=CCCC3)ccc2S1(=O)=O	1	-1	0	-5
O=C(OCn1ncc(Br)c(Br)c1=O)c1ccccc1Cl	27	/	/	-20*
CN1CCCN(c2ncnc3scc(-c4ccc(F)cc4)c23)CC1	8	0	/	-6
Cc1cc(C)c2cc(C(=O)Nc3ccc(C)c(F)c3)[nH]c2c1	3	-10	1	-4
O=C(NCCO)c1cc2c([nH]c3ccccc32)c(-c2ccccc2)n1	-24	0	/	-28*
COc1ccc(-c2[nH]ncc2CN2CCCC(C(=O)c3ccc(OC)cc3OC)C2)cc1 (stereo unspecified)	0	13	0	7
COCC(=O)N1C[C@@H](C)[C@H](OC)CN(C)C(=O)c2cc(NC(=O)Nc3cccc(F)c3)ccc2OC[C@H]1C	0	3	0	-3
O=C(C[C@H]1CC[C@H]2[C@@H](COC[C@@H](O)CN2S(=O)(=O)c2cccc(Cl)c2)O1)NCc1ccncn1	11	-6	0	1
Cc1ccc2nc(-c3ccc(NC(=O)COC(=O)c4ccco4)cc3)sc2c1	66*	/	/	/
Cc1ccc(S(=O)(=O)Nc2ccc3c(c2)C(=O)N([C@@H](C)CO)C[C@H](C)[C@H](CN(C)S(=O)(=O)c2ccc(F)cc2)OCCCC[C@@H](C)O3)cc1	13	-14	0	1
CC(C)(C)C(=O)c1sc(Nc2ccccc2)nc1N	-81	-120	/	-39*
O=C(Cc1ccc(F)cc1)Nc1nccs1	0	-3	/	4
COc1ccccc1C=NNC(=O)NN=Cc1ccccc1OC	-29	-23	-1	-41
C[C@@H]1CN([C@@H](C)CO)C(=O)c2cccc(NC(=O)c3ccc(-c4nccs4)cc3)c2O[C@@H]1CN(C)C(=O)NC1CCCCC1	6	2	4	-11
CCCC#Cc1ccc2c(c1)O[C@@H](CN(C)C)[C@H](C)CN([C@@H](C)CO)S2(=O)=O	20	3	0	1
O=C(c1ccccc1F)N1CC[C@@H]2[C@H](CO)Nc3ccc(C#Cc4ccccc4F)cc3[C@@H]21	15	-4	0	-3
Cc1ccc(C2C(C(=O)c3cccs3)=C(O)C(=O)N2c2cccc(C)n2)cc1 (stereo unspecified)	-10	-8	0	-15*
Cn1cc(CN2CCCC(C(=O)c3cc(F)ccc3F)C2)c2ccccc21 (stereo unspecified)	3	14	/	-10
O=C(COC(=O)c1ccc([N+](=O)[O-])o1)Nc1ccc(N2CCOCC2)cc1	3	-10	/	8
Cc1sc2ncnc(N3CCCC(C)C3)c2c1C (stereo unspecified)	5	3	0	-28*
Cc1ccccc1NNC(N)=S	1	7	2	10
CCOC(=O)C1CCN(c2ncnc3c2nnn3Cc2ccccc2Cl)CC1	0	8	-3	-20*
COc1cccc(/C=C2\Oc3cc(OCC(=O)N4CCCC4)ccc3C2=O)c1OC	-8	-5	/	-24*
SMILES	LGR2 inh	EWS-Fli block	E-sel inducer	Ecoli rRNA inh
CCCC(=O)Nc1ccc2c(c1)C(=O)N(C)[C@H]1CC[C@H](CC(=O)Nc3cccc(F)c3)O[C@@H]1CO2	-3	5	0	-1
COc1ccc(CNc2ncnc3c2[nH]c2ccccc23)cc1	22	6	/	-55*
C[C@H](CO)N1C[C@H](C)[C@@H](CN(C)Cc2ccc3c(c2)OCO3)Oc2c(NS(=O)(=O)c3cn(C)cn3)cccc2C1=O	-1	6	1	2
Cc1ccc(S(=O)(=O)Nc2ccc3c(c2)C(=O)N([C@@H](C)CO)C[C@H](C)[C@@H](CN(C)Cc2ccc4c(c2)OCO4)OCCCC[C@H](C)O3)cc1	-25	27	0	2
COC(=O)c1ccc(CSc2nc3ccc(S(N)(=O)=O)cc3[nH]2)cc1	0	10	/	0
CC[n+]1c(/C=C/c2ccc(OC(C)=O)c(OC)c2)ccc2ccccc21	-26	-170	0	-14*
COc1cc(NS(C)(=O)=O)ccc1Nc1c2ccccc2nc2ccccc12	-7	58*	3	/
COc1cccc(OC)c1OCCCCc1c(C)n[nH]c1C	5	8	2	-24*
CC(=O)c1cccc(NC(=O)c2ccc3c(c2)OCO3)c1	/	-62	0	10
Oc1cccc(C=Nc2cccc3ccccc23)c1O	-3	26	2	-32*
CC(=O)Nc1cccc2c1O[C@@H](CN(C)C)[C@H](C)CN(C)C2=O	/	/	/	1
CCC(C)Oc1cc(-c2ccnc(Nc3cccc(Cl)c3)n2)ccn1 (stereo unspecified)	84*	25	0	18
O=C(NN1C(=O)/C(=C/c2cccs2)SC1=S)c1ccncc1	/	4	/	-29*
C[C@H]1CN([C@@H](C)CO)C(=O)c2cc(-c3cccnc3)cnc2O[C@H]1CN(C)C(=O)Cc1cccnc1	-3	-4	0	4
COc1ccc(OCc2cccc(C(=O)Nn3cc([N+](=O)[O-])cn3)c2)cc1	99*	/	/	-47
CC1CCCN(c2ccc3nc4ccccc4c(=O)n3n2)C1 (stereo unspecified)	62*	43	1	-18*
COc1ccc(-c2csc(CCn3nc(C)cc3C)n2)cc1	-6	-52	/	-21*
COCCCNC(=O)CN(CCc1ccccc1)S(=O)(=O)c1ccc(OC)cc1	19	3	7	-24*
O=C(NCc1cccc(C(F)(F)F)c1)C1CC(c2ccccc2[N+](=O)[O-])=NO1 (stereo unspecified)	-9	-5	0	-33*
COC(=O)C1=C(C)NC(C)=C(C(=O)OC)C1/C=C/c1ccccc1	-7	13	/	-32*
Cc1cc(C(=O)CSc2nnc(N)s2)c(C)n1Cc1cccs1	75*	/	/	/
CN1CCN(C(=O)C[C@H]2CC[C@@H]3[C@H](COC[C@H](O)CN3C(=O)Nc3ccc(Cl)cc3)O2)CC1	-46	-90	0	-17
Nc1n[nH]c(C2CC2)c1N=Nc1ccc(Cl)c(Cl)c1	-36	-24	1	-52*
CCCn1c(C)cc(C(=O)CN2C(=O)c3ccccc3C2=O)c1C	-19	-31	9	-4
COCC(=O)Nc1ccc2c(c1)C(=O)N(C)C[C@@H](OC)[C@@H](C)CN(C(=O)NC(C)C)[C@H](C)CO2	-5	4	0	1
O=C(O)c1ccc(N/N=C/c2ccc(-c3cc(Cl)ccc3Cl)o2)cc1	-69	-138	/	-6
Cc1cc(C)nc(N/N=C/c2cc(Br)ccc2O)n1	-55	-43	0	-37*
CC1(C)CC(=O)C=C(NC2=CC3OC(c4ccccc4)OCC3OC2=O)C1 (stereo unspecified)	86*	0	/	14
Cn1nnnc1Sc1ncnc2scc(-c3ccc(C#N)cc3)c12	88*	21	0	19
